# From ChEMBL document CHEMBL5058577, “EUbOPEN Chemogenomics Library 2 (Multiplex)” (2022)
# Test system: Fibroblast
# Experiment: Multiplex assay against human fibroblast
# Format: toxicity, cell-based
# Outline: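 Imaging took place on a CQ1 microscope at 37°C and 5% CO2 once compound had been added to live cells stained at seeding with Hoechst33342, BioTracker Green Microtubule Cytoskeleton Dye, MitoTracker Red and Annexin V Alexa Fluor 680. CellPathfinder machine-learning gating classed cells as Hoechst high-intensity objects or normal cells, classed normal cells as having healthy, pyknosed or fragmented nuclei, and classed pyknosed cells as mitotic or apoptotic. Tubulin, mitochondrial-mass and membrane-permeability phenotypes are per cents of the healthy-nucleus cells.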
# [1] = 12 h, 1 µM, compound concentration 1 uM, replicate 1
# [2] = 12 h, 1 µM, compound concentration 1 uM, replicate 2
# [3] = 12 h, 10 µM, compound concentration 10 uM, replicate 1
# [4] = 12 h, 10 µM, compound concentration 10 uM, replicate 2
# [5] = 24 h, 1 µM, compound concentration 1 uM, replicate 1
# [6] = 24 h, 1 µM, compound concentration 1 uM, replicate 2
# [7] = 24 h, 10 µM, compound concentration 10 uM, replicate 1
# [8] = 24 h, 10 µM, compound concentration 10 uM, replicate 2
# [9] = 48 h, 1 µM, compound concentration 1 uM, replicate 1
# [10] = 48 h, 1 µM, compound concentration 1 uM, replicate 2
# [11] = 48 h, 10 µM, compound concentration 10 uM, replicate 1
# [12] = 48 h, 10 µM, compound concentration 10 uM, replicate 2
smiles,measurement,setting,value
C[C@@H]1CC(=O)Nc2cccc(-c3ccc4c(c3)c(-c3cnn(C)c3)nn4C)c2N1,Population Apoptotic (%),[1],38%
same,Population Fragmented Nuclei (%),[1],20%
same,Population Healthy Nuclei (%),[1],63%
same,Population Hoechst High Intensity Objects (%),[1],1%
same,Population Membrane Permeable-Phenotype (%),[1],0%
same,Population Mitochondria Different-Phenotype (%),[1],4%
same,Population Mitotic Cells (%),[1],61%
same,Population Normal (%),[1],98%
same,Population Pyknosed Nuclei (%),[1],15%
same,Population Tubulin-Different-Phenotype (%),[1],31%
same,Total Cell Count,[1],115
same,Population Fragmented Nuclei (%),[2],26%
same,Population Healthy Nuclei (%),[2],47%
same,Population Hoechst High Intensity Objects (%),[2],5%
same,Population Membrane Permeable-Phenotype (%),[2],8%
same,Population Mitochondria Different-Phenotype (%),[2],12%
same,Population Normal (%),[2],94%
same,Population Pyknosed Nuclei (%),[2],26%
same,Population Tubulin-Different-Phenotype (%),[2],51%
same,Total Cell Count,[2],105
same,Population Apoptotic (%),[3],40%
same,Population Fragmented Nuclei (%),[3],17%
same,Population Healthy Nuclei (%),[3],65%
same,Population Hoechst High Intensity Objects (%),[3],5%
same,Population Membrane Permeable-Phenotype (%),[3],1%
same,Population Mitochondria Different-Phenotype (%),[3],19%
same,Population Mitotic Cells (%),[3],59%
same,Population Normal (%),[3],94%
same,Population Pyknosed Nuclei (%),[3],17%
same,Population Tubulin-Different-Phenotype (%),[3],63%
same,Total Cell Count,[3],161
same,Population Apoptotic (%),[4],30%
same,Population Fragmented Nuclei (%),[4],11%
same,Population Healthy Nuclei (%),[4],58%
same,Population Hoechst High Intensity Objects (%),[4],6%
same,Population Membrane Permeable-Phenotype (%),[4],7%
same,Population Mitochondria Different-Phenotype (%),[4],5%
same,Population Mitotic Cells (%),[4],69%
same,Population Normal (%),[4],93%
same,Population Pyknosed Nuclei (%),[4],30%
same,Population Tubulin-Different-Phenotype (%),[4],68%
same,Total Cell Count,[4],126
same,Population Apoptotic (%),[5],57%
same,Population Fragmented Nuclei (%),[5],16%
same,Population Healthy Nuclei (%),[5],67%
same,Population Hoechst High Intensity Objects (%),[5],2%
same,Population Membrane Permeable-Phenotype (%),[5],2%
same,Population Mitochondria Different-Phenotype (%),[5],5%
same,Population Mitotic Cells (%),[5],42%
same,Population Normal (%),[5],97%
same,Population Pyknosed Nuclei (%),[5],15%
same,Population Tubulin-Different-Phenotype (%),[5],33%
same,Total Cell Count,[5],122
same,Population Apoptotic (%),[6],35%
same,Population Fragmented Nuclei (%),[6],29%
same,Population Healthy Nuclei (%),[6],50%
same,Population Hoechst High Intensity Objects (%),[6],7%
same,Population Membrane Permeable-Phenotype (%),[6],11%
same,Population Mitochondria Different-Phenotype (%),[6],9%
same,Population Mitotic Cells (%),[6],65%
same,Population Normal (%),[6],92%
same,Population Pyknosed Nuclei (%),[6],19%
same,Population Tubulin-Different-Phenotype (%),[6],60%
same,Total Cell Count,[6],112
same,Population Apoptotic (%),[7],75%
same,Population Fragmented Nuclei (%),[7],19%
same,Population Healthy Nuclei (%),[7],69%
same,Population Hoechst High Intensity Objects (%),[7],10%
same,Population Membrane Permeable-Phenotype (%),[7],0%
same,Population Mitochondria Different-Phenotype (%),[7],15%
same,Population Mitotic Cells (%),[7],25%
same,Population Normal (%),[7],89%
same,Population Pyknosed Nuclei (%),[7],11%
same,Population Tubulin-Different-Phenotype (%),[7],66%
same,Total Cell Count,[7],158
same,Population Apoptotic (%),[8],42%
same,Population Fragmented Nuclei (%),[8],13%
same,Population Healthy Nuclei (%),[8],57%
same,Population Hoechst High Intensity Objects (%),[8],5%
same,Population Membrane Permeable-Phenotype (%),[8],1%
same,Population Mitochondria Different-Phenotype (%),[8],4%
same,Population Mitotic Cells (%),[8],57%
same,Population Normal (%),[8],94%
same,Population Pyknosed Nuclei (%),[8],29%
same,Population Tubulin-Different-Phenotype (%),[8],76%
same,Total Cell Count,[8],119
same,Population Apoptotic (%),[9],50%
same,Population Fragmented Nuclei (%),[9],25%
same,Population Healthy Nuclei (%),[9],60%
same,Population Hoechst High Intensity Objects (%),[9],5%
same,Population Membrane Permeable-Phenotype (%),[9],1%
same,Population Mitochondria Different-Phenotype (%),[9],6%
same,Population Mitotic Cells (%),[9],50%
same,Population Normal (%),[9],94%
same,Population Pyknosed Nuclei (%),[9],14%
same,Population Tubulin-Different-Phenotype (%),[9],21%
same,Total Cell Count,[9],114
same,Population Apoptotic (%),[10],30%
same,Population Fragmented Nuclei (%),[10],36%
same,Population Healthy Nuclei (%),[10],50%
same,Population Hoechst High Intensity Objects (%),[10],2%
same,Population Membrane Permeable-Phenotype (%),[10],12%
same,Population Mitochondria Different-Phenotype (%),[10],8%
same,Population Mitotic Cells (%),[10],69%
same,Population Normal (%),[10],97%
same,Population Pyknosed Nuclei (%),[10],13%
same,Population Tubulin-Different-Phenotype (%),[10],60%
same,Total Cell Count,[10],102
same,Population Apoptotic (%),[11],92%
same,Population Fragmented Nuclei (%),[11],17%
same,Population Healthy Nuclei (%),[11],73%
same,Population Hoechst High Intensity Objects (%),[11],3%
same,Population Membrane Permeable-Phenotype (%),[11],0%
same,Population Mitochondria Different-Phenotype (%),[11],19%
same,Population Mitotic Cells (%),[11],7%
same,Population Normal (%),[11],96%
same,Population Pyknosed Nuclei (%),[11],8%
same,Population Tubulin-Different-Phenotype (%),[11],68%
same,Total Cell Count,[11],162
same,Population Apoptotic (%),[12],60%
same,Population Healthy Nuclei (%),[12],62%
same,Population Hoechst High Intensity Objects (%),[12],4%
same,Population Membrane Permeable-Phenotype (%),[12],6%
same,Population Mitochondria Different-Phenotype (%),[12],2%
same,Population Mitotic Cells (%),[12],39%
same,Population Normal (%),[12],95%
same,Population Pyknosed Nuclei (%),[12],19%
same,Population Tubulin-Different-Phenotype (%),[12],69%
same,Total Cell Count,[12],122
